ChEMBL document CHEMBL5678799 (Biochem J, 2009)
Activity calls are given as the source filed them. The calls are words filed in the database; no cut-off is given here.

How the values were obtained:
[1] = tested on: MEF; test: Induction of cell cycle arrest in MEF cells assessed as accumulation at G2 phase at 3 uM incubated for 1 to 3 days by propidium iodide staining based flow cytometric analysis (reference value: 15.4 +/- 2.04%); type: toxicity; conditions: mouse, time 1-3 day
[2] = target: cAMP-dependent protein kinase catalytic subunit alpha (Homo sapiens) (UniProt P17612); test: Inhibition of recombinant human N-terminal GST-tagged PKAalpha (2 to 351 residues) expressed in Escherichia coli assessed as remaining activity at 1 uM using Kemptide as substrate incubated for 30 mins in presence of [gamma-33P]ATP by filter binding method relative to control
Procedure, shortened: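 Panel assays were run for 30 min at 21 °C, within the linear range for time and enzyme. […] Results are percent activity remaining relative to compound-free control, averaged from triplicate ± S.D.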

[3] = target: Maternal embryonic leucine zipper kinase (Homo sapiens) (UniProt Q14680); test: Inhibition of recombinant human N-terminal GST/C-terminal His6-tagged MELK (2 to 651 residues) expressed in Escherichia coli assessed as remaining activity at 10 uM using KKLNRTLSFAEPG as substrate incubated for 30 mins in presence of [gamma-33P]ATP by filter binding method relative to control
Maternal embryonic leucine zipper kinase (Homo sapiens), sequence (Q14680 whole entry, looked up, the tested form may be a part): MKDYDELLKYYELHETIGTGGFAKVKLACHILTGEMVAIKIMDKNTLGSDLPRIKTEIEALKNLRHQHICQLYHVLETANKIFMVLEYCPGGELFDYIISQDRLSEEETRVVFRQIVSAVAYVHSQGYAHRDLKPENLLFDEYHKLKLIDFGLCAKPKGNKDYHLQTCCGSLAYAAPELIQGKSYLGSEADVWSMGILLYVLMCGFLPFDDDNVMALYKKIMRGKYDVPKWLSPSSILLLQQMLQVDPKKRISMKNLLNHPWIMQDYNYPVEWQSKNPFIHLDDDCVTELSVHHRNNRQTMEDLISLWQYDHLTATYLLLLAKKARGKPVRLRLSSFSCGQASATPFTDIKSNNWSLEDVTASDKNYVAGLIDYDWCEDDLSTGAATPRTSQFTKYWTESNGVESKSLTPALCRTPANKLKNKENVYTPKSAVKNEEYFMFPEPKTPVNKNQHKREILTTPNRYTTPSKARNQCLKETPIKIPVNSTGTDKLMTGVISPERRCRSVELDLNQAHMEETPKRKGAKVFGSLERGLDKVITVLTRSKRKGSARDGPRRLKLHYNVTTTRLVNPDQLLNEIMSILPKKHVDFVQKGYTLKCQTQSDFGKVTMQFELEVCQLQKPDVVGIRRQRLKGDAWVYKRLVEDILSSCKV
Procedure, shortened: (§1)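 Incubation was 30 min at room temperature (21 °C) under conditions linear with time and enzyme amount. Activity is reported as percent of control lacking compound, triplicate mean ± S.D.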

[4] = target: mTORC1 (Homo sapiens) (UniProt P42345+Q8N122+Q9BVC4); conditions: HEK293, dose 30.0 nM, time 30.0 min
[5] = target: Dual specificity tyrosine-phosphorylation-regulated kinase 3 (Homo sapiens) (UniProt O43781); test: Inhibition of recombinant human N-terminal GST-tagged DYRK3 (1 to 588 residues) expressed in Escherichia coli assessed as remaining activity at 1 uM using KKISGRLSPIMTEQ as substrate incubated for 30 mins in presence of [gamma-33P]ATP by filter binding method relative to control
Dual specificity tyrosine-phosphorylation-regulated kinase 3 (Homo sapiens), sequence (O43781 whole entry, the tested form may be a part): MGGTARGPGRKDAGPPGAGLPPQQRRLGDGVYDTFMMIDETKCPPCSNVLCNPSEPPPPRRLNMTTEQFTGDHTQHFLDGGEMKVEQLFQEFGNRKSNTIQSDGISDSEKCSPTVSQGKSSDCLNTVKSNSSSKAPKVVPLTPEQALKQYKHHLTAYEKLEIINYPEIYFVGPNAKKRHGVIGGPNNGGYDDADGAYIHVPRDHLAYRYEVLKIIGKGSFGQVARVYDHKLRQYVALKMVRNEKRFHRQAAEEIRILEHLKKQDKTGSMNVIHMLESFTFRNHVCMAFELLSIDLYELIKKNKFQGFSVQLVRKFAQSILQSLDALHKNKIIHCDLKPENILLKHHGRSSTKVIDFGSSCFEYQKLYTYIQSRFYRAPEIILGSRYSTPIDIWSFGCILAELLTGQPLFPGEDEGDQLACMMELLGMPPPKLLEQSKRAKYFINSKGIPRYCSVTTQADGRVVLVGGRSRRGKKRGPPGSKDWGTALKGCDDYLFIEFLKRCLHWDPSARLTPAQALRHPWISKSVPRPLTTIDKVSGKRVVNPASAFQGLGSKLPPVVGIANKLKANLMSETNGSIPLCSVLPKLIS
Procedure, shortened: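 Radiometric kinase panel run robotically at 21 °C for 30 min, linear in time and enzyme. […] Activity expressed as percentage of control without inhibitor; triplicate determinations.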

[6] = target: Mitogen-activated protein kinase 1 (Homo sapiens) (UniProt P28482); test: Inhibition of recombinant human N-terminal GST-tagged ERK2 (2 to 360 residues) expressed in Escherichia coli assessed as remaining activity at 10 uM using MBP as substrate incubated for 30 mins in presence of [gamma-33P]ATP by filter binding method relative to control; procedure, shortened: as §1
Mitogen-activated protein kinase 1 (Homo sapiens), sequence (P28482 whole entry, the tested form may be a part): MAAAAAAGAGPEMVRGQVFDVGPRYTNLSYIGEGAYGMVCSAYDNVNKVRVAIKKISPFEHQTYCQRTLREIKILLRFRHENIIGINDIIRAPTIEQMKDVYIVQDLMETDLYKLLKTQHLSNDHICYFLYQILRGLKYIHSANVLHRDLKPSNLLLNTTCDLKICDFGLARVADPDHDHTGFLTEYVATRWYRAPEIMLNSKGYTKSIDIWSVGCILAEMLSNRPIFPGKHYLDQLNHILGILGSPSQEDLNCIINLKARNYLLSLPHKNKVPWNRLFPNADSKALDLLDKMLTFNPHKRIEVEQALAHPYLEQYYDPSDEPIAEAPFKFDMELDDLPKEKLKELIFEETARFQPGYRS

[7] = target: mTORC2 (Homo sapiens) (UniProt P42345+Q6R327+Q9BVC4+Q9BPZ7); conditions: HEK293, dose 30-1000 nM, time 30.0 min
[8] = target: Tyrosine-protein kinase BTK (Homo sapiens) (UniProt Q06187); test: Inhibition of recombinant human N-terminal His6-tagged BTK (2 to 659 residues) expressed in baculovirus infected Sf21 cells assessed as remaining activity at 10 uM using KVEKIGEGTYGVVYK as substrate incubated for 30 mins in presence of [gamma-33P]ATP by filter binding method relative to control; procedure, shortened: as §1
Tyrosine-protein kinase BTK (Homo sapiens), sequence (Q06187 whole entry, the tested form may be a part): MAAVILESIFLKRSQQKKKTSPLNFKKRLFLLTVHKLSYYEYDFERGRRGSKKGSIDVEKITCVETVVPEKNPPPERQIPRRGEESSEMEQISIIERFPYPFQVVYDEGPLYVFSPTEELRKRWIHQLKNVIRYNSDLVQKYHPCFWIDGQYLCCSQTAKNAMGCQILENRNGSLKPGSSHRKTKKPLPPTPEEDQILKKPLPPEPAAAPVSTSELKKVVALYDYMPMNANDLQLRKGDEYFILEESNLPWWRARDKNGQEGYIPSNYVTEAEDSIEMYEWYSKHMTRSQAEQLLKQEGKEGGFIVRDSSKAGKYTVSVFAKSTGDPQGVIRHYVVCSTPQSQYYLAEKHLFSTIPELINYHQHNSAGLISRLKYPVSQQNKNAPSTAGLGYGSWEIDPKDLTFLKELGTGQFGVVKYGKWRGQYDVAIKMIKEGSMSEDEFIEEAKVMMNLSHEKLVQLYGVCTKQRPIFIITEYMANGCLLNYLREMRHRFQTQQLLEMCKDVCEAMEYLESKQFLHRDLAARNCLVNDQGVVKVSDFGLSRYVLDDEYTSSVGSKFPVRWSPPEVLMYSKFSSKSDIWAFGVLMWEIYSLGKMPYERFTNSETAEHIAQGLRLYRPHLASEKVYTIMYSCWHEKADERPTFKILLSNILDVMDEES

`COc1ccc(-c2ccc3c(N4CCOCC4)nc(N4C[C@@H](C)O[C@@H](C)C4)nc3n2)cc1CO` [Ku-0063794] showed an Activity [1] of 9.4%, an Activity [2] of 115% and an Activity [3] of 72%. For the same compound, the inhibition [4] was “Active”, the Activity [5] was 88% and the Activity [6] was 92%. The inhibition [7] was “Active” and the Activity [8] was 81%.
